# Screening data: PubChem BioAssay, The Scripps Research Institute Molecular Screening Center
# CHO parental Ca = ATP-evoked calcium signal inhibitors, parental CHO, primary screen, counter-screen for OX1R antagonist project, cell-based, fluorescence, Fluo-8 calcium dye. parental CHO-K1, ATP-induced calcium, Fluo-8 fluorescence. inhibition, % at 5.6 µM. 330,000 compounds, 0.63% hits. AID 463079, 2010;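 active = inhibition above that plate's mean sample inhibition plus 3 SD, cut at about 26% in these data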;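 also: 0% = ATP-challenged DMSO wells and 100% = DMSO wells without ATP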
#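 Material – parental CHO cells · Reagent – ATP stimulus · Compound – single nominal dose of 5.6 µM per compound · Detection – Fluo-8 fluorescence · Read-out basis – percent inhibition of calcium signal · Controls – ATP-challenged DMSO wells low, unchallenged DMSO wells high · Repeats – no replicates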
# OX1R antag-1 = antagonists of human orexin 1 receptor (OX1R); Orexin/Hypocretin receptor type 1 (Homo sapiens), O43613; OX1R-expressing cells, FRET antagonist read-out; inhibition, % at 6.6 µM; 330,000 compounds, 1.8% hits; AID 485270, 2010; in the data active = inhibition mostly above about 38%, no sharp cut-off; inactive = mostly below about 40%;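 also: 0% = agonist challenge alone and 100% = reference antagonist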
# TAAR1 ag = human TAAR1 agonists, primary screen, Fluo-8 calcium fluorescence, CHO RD-HGA16 cells | Trace amine-associated receptor 1 (Homo sapiens), Q96RJ0 | AID 624467, 2012 | vehicle wells 0%, saturating PEA agonist 100% | activation, % at 3 µM | 360,000 compounds, 0.99% hits;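 active = activation above the mean activation of all test compounds in the run plus 3 SD, cut at about 38% in these data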
#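 Test system: RD-HGA16 (CHO) cells co-expressing Gα16 and hTAAR1; dosing: one-point dosing at 3 µM (nominal); timing: 17-24 h seeding, 75 min 37 °C dye, 30 min RT; signal: kinetic Fluo-8 calcium fluorescence; read-out basis: % activation relative to PEA EC100 response; controls: DMSO and PEA EC100; replicates: n 1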
# TAAR1 antag = human TAAR1 antagonists, primary screen, Fluo-8 calcium fluorescence, CHO RD-HGA16 cells | antagonist | inhibition, % at 3 µM | 360,000 compounds, 1.5% hits | Trace amine-associated receptor 1 (Homo sapiens), Q96RJ0;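 active = inhibition above a per-plate cutoff, the mean inhibition of test compounds on that plate plus 3 SD, cut at about 49% in these data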;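 also: 0% = DMSO plus EC80 beta-PEA response and 100% = DMSO alone without agonist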
#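 Test system – hTAAR1-expressing CHO RD-HGA16 cells, Gα16-coupled · Also added – β-PEA at EC80 concentration, post-compound challenge · Compound – 3 µM, single point · Incubation – dye loading 75 min at 37 °C, then 30 min room temperature · Measured by – Fluo-8 intracellular calcium dye fluorescence, real-time kinetic reads · Benchmarks – vehicle and agonist controls · Replicates – singlicate, one well per test compound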
# OX1R antag-2 = OX1R (HCRTR1) antagonists, primary screen, fluorescence, CHO/OX1R cells, Fluo-8 calcium, orexin A | Fluo-8 calcium fluorescence | 330,000 compounds, 0.43% hits | AID 434989, 2010 | inhibition, % at 5 µM;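 active = inhibition above its plate's threshold, mean inhibition of all tested compounds on the plate plus 3 SD, cut at about 37% in these data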;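 also: 0% = orexin A challenge wells and 100% = SB-334867-A antagonist wells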
# GPR7 antag = GPR7 receptor antagonists, primary screen, cell-based, fluorescence, single concentration; AID 1861, 2009; 290,000 compounds, 1.1% hits; GPR7-expressing cells, fluorescence antagonist assay; inhibition, % at 4.4 µM; Neuropeptides B/W receptor type 1 (Homo sapiens), P48145; in the data active = inhibition above about 16%, passing the limit was not always enough;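 also: cells stimulated with the agonist NPW; 0% = agonist with vehicle and 100% = vehicle without agonist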
# Target sequence (P48145 whole entry, looked up): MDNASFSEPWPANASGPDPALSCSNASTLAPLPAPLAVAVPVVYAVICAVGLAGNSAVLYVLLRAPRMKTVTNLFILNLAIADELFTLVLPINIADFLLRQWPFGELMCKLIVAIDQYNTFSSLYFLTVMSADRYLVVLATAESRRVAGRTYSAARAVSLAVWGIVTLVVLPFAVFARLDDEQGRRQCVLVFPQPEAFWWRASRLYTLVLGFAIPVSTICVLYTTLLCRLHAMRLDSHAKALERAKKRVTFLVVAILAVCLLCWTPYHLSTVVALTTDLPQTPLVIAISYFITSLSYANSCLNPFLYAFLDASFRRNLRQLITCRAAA
# * hit, by the source's call; . = no result shown. Shown are actives, neighbours in structure and some others; about 4.6% of the full set was active somewhere.
SMILES,CHO parental Ca,OX1R antag-1,TAAR1 ag,TAAR1 antag,OX1R antag-2,GPR7 antag
COc1cc(C(=O)OCC(=O)Nc2nnc(-c3ccccc3)o2)cc(OC)c1OC,7.0,33.3,3.9,-30.8,-9.7,.
CCOC(=O)N(C)c1c(CC)nc2c(OCc3cc(Cl)cc(Cl)c3)cccn12,.,.,9.8,18.2,.,.
COc1cccc2c3c(c(C)nc12)CCN3c1ccccc1,8.0,63.8*,8.3,-19.6,-11.0,0.8
O=C(CC1SC(=O)N(Cc2cccc3ccccc23)C1=O)Nc1nccs1 (stereo unspecified),-26.6,62.0*,4.4,16.3,-11.8,9.7
C/C(=N\NC(=O)c1nnn(-c2nonc2N)c1CN(C)c1ccccc1)c1ccccc1O,4.5,55.0*,-0.3,15.7,22.8,-11.0
COc1ccc(C(=O)Nc2cccc(S(=O)(=O)NC3=NCCCCC3)c2)cc1,-14.6,5.0,0.8,8.9,-5.3,.
COC(=O)CCNS(=O)(=O)c1ccc2nsnc2c1,-5.4,62.8*,2.6,6.5,-13.4,.
Cc1ccccc1NC(=O)Cn1nc(-c2ccc(Cl)s2)ccc1=O,-5.3,7.6,2.2,-27.1,7.5,4.9
O=C(Cc1ccccc1)NCC(=O)N/N=C/c1cccs1,-10.1,8.6,15.2,-24.6,-12.7,-2.0
N#CCCN(C(=O)CSc1ncccn1)c1ccc2c(c1)OCCO2,-12.5,0.7,-1.0,9.6,-3.8,.
CCn1c(SCC(=O)Nc2cccc(C)n2)nc2c1c(=O)n(C)c(=O)n2C,-13.0,2.4,4.3,17.3,-6.2,-0.7
COc1ccc(C(=O)NCc2nnc(SCC(=O)N3CCc4ccccc43)o2)cc1OC,-14.7,7.4,5.6,8.5,-16.9,-9.9
N#Cc1ccccc1Sc1ccccc1C(=O)Nc1ccc2ccccc2c1,2.4,58.2*,1.3,29.9,2.6,6.5
Cc1ccc2[nH]c(=O)c(CN(Cc3ccco3)S(=O)(=O)c3c(C)ccc4nsnc34)cc2c1,-15.8,19.1,15.8,33.8,-15.9,-7.3
CCn1c(/C=C/c2ccccc2[N+](=O)[O-])nc2ccccc2c1=O,-13.8,52.5*,5.3,-3.3,-8.4,-19.2
CN1CCN(C2Cc3ccccc3Sc3cc(C(F)(F)F)ccc32)CC1 (stereo unspecified),1.8,1.9,51.3*,30.3,-4.9,.
Cc1cc(N)n2nc(C)c(-c3ccccc3)c2n1,-11.5,63.5*,3.3,2.7,-9.3,3.3
Cc1ccc(C)c(NS(=O)(=O)c2ccc(NC(=O)CSc3ccc(Cl)cc3)cc2)c1,-6.3,-1.6,16.7,-9.1,-13.3,2.4
COc1cc(NC(=O)c2cc3cccc(OC)c3o2)cc(C(=O)Nc2cccc(C(F)(F)F)c2)c1,41.9*,12.5,21.4,86.7*,24.3,.
N#Cc1c(/N=C/c2ccc(-c3ccccc3C(=O)O)o2)sc2c1CCCC2,-1.5,-0.1,-1.0,-11.8,6.8,1.5
COCc1c(C(=O)NCC2COc3ccccc3O2)oc2ccccc12 (stereo unspecified),-25.6,68.1*,-1.2,-7.0,7.0,.
O=C(Cc1ccccc1)c1c[nH]c(C(=O)NCc2ccncc2)c1,-14.2,-17.2,0.3,-13.7,-8.3,-6.1
O=C(COc1ccccc1)OCc1cc2ccccc2[nH]c1=O,-7.2,-1.3,13.9,10.3,-4.6,13.2
COCCn1c(SCC(=O)N2CCc3ccccc3C2)nc2ccccc2c1=O,-15.8,72.0*,3.4,19.5,-3.9,1.9
O=c1c2c([N+](=O)[O-])cc([N+](=O)[O-])cc2sn1Cc1ccccc1,53.9*,34.9,31.9,27.6,71.0*,4.5
CCOc1ccccc1N1CCN(C2=C(NS(=O)(=O)c3cccs3)C(=O)c3ccccc3C2=O)CC1,-34.9,23.7,3.9,23.2,-41.9,-7.6
c1ccc(-c2noc(-c3cccc4ccccc34)n2)nc1,-36.5,66.2*,25.1,-7.6,-8.8,-8.0
